In ChEMBL document CHEMBL1135664, “Structure-activity relationships of 1-alkyl-5-(3,4-dichlorophenyl)- 5-[2-[(3-substituted)-1-azetidinyl]ethyl]-2-piperidones. 1. Selective antagonists of the neurokinin-2 receptor” (J Med Chem, 2002):

Columns and labels:
Substance-K receptor = biological target: T1, Substance-K receptor (Oryctolagus cuniculus, UniProt P79218); experiment: Functional potency against Tachykinin receptor 2 (NK2) in rabbit pulmonary artery assay; details: read-out: pA2 (converted)
T1 sequence (P79218 whole entry): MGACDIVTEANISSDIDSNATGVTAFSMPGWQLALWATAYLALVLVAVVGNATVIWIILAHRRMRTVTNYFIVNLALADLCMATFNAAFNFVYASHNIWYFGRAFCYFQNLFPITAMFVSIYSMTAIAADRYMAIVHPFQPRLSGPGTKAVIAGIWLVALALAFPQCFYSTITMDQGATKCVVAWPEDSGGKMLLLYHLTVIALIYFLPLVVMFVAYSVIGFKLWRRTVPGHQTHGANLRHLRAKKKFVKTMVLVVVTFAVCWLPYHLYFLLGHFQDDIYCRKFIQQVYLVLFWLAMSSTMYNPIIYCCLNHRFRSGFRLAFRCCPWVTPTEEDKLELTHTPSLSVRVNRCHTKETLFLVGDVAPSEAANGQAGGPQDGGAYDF
Outline: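 Rabbit pulmonary artery preparation; antagonism of contractions evoked by the selective NK2 agonist [β-ala8]NKA(4–10); result expressed as pA2. Each determination n ≥ 2, every experiment run in triplicate.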

Homo sapiens = organism: Homo sapiens; experiment: In vitro microsomal stability in human liver microsomes (HLM); format: functional

| Structure (SMILES) | Kb (Substance-K receptor) [nM] | half-life (Homo sapiens) [min] |
| --- | --- | --- |
| Cc1cccc(CN2CC(CCN3CC(N4CCOCC4)C3)(c3ccc(Cl)c(Cl)c3)CCC2=O)c1 (stereo not drawn) | 2.51 | – |
| O=C1CCC(CCN2CC(N3CCC(O)CC3)C2)(c2ccc(Cl)c(Cl)c2)CN1Cc1ccccc1 (stereo not drawn) | 0.0794 | – |
| O=C1CCC(CCN2CC(N3CCCOCC3)C2)(c2ccc(Cl)c(Cl)c2)CN1Cc1ccccc1 (stereo not drawn) | 2 | – |
| O=C1CCC(CCN2CC(N3C4CCC3CC(O)C4)C2)(c2ccc(Cl)c(Cl)c2)CN1Cc1ccccc1 (stereo not drawn) | 0.631 | – |
| O=C1CCC(CCN2CC(N3CCNCC3)C2)(c2ccc(Cl)c(Cl)c2)CN1CC1CC1 (stereo not drawn) | 12.6 | – |
| Cc1ccccc1CN1CC(CCN2CC(N3CCOCC3)C2)(c2ccc(Cl)c(Cl)c2)CCC1=O (stereo not drawn) | 0.501 | – |
| O=C1CCC(CCN2CC(N3CCOCC3)C2)(c2ccc(Cl)c(Cl)c2)CN1CC1CCCCC1 (stereo not drawn) | 1.26 | 70 |
| O=C1CCC(CCN2CC(N3CCCC(O)C3)C2)(c2ccc(Cl)c(Cl)c2)CN1Cc1ccccc1 (stereo not drawn) | 2 | – |
| O=C1CCC(CCN2CC(N3CCC(O)C3)C2)(c2ccc(Cl)c(Cl)c2)CN1Cc1ccccc1 (stereo not drawn) | 2 | – |
| O=C1CCC(CCN2CC(N3CCOCC3)C2)(c2ccc(Cl)c(Cl)c2)CN1C1CCCCC1 (stereo not drawn) | 0.126 | < 10 |
| Cc1ccc(CN2CC(CCN3CC(N4CCOCC4)C3)(c3ccc(Cl)c(Cl)c3)CCC2=O)cc1 (stereo not drawn) | 6.31 | – |
| NC1CCN(C2CN(CCC3(c4ccc(Cl)c(Cl)c4)CCC(=O)N(CC4CC4)C3)C2)CC1 (stereo not drawn) | 2 | 30 |
| O=C1CCC(CCN2CC(N3CCSCC3)C2)(c2ccc(Cl)c(Cl)c2)CN1Cc1ccccc1 (stereo not drawn) | 1 | – |
| CS(=O)(=O)N1CCN(C2CN(CCC3(c4ccc(Cl)c(Cl)c4)CCC(=O)N(CC4CC4)C3)C2)CC1 (stereo not drawn) | 3.16 | < 10 |
| O=C1CCC(CCN2CC(N3CCS(=O)(=O)CC3)C2)(c2ccc(Cl)c(Cl)c2)CN1Cc1ccccc1 (stereo not drawn) | 1.26 | – |
| O=C1CCC(CCN2CC(N3CCC(O)CC3)C2)(c2ccc(Cl)c(Cl)c2)CN1CC1CC1 (stereo not drawn) | 1.58 | – |
| CS(=O)(=O)NC1CCN(C2CN(CCC3(c4ccc(Cl)c(Cl)c4)CCC(=O)N(CC4CC4)C3)C2)CC1 (stereo not drawn) | 10 | – |
| CN(CC(CCN1CCC(O)(c2ccccc2)CC1)c1ccc(Cl)c(Cl)c1)C(=O)c1ccccc1 (stereo not drawn) | 0.316 | < 10 |
| O=C1CC[C@@](CCN2CC(N3CCOCC3)C2)(c2ccc(Cl)c(Cl)c2)CN1CC1CCCCC1 | 631 | 84 |
| NS(=O)(=O)N1CCN(C2CN(CCC3(c4ccc(Cl)c(Cl)c4)CCC(=O)N(CC4CC4)C3)C2)CC1 (stereo not drawn) | 1.26 | > 120 |
| O=C1CCC(CCN2CC(N3CCOCC3=O)C2)(c2ccc(Cl)c(Cl)c2)CN1Cc1ccccc1 (stereo not drawn) | 2.51 | – |
| O=C1CC[C@](CCN2CC(N3CCOCC3)C2)(c2ccc(Cl)c(Cl)c2)CN1CC1CCCCC1 | – | 14 |

| Structure (SMILES) | Kb (Substance-K receptor) [nM] | half-life (Homo sapiens) [min] |
| --- | --- | --- |
| O=C1CCC(CCN2CC(N3CCOCC3)C2)(c2ccc(Cl)c(Cl)c2)CN1 (stereo not drawn) | > 10000 | – |
| O=C1CCC(CCN2CC(N3CCOCC3)C2)(c2ccc(Cl)c(Cl)c2)CN1Cc1ccc(F)cc1 (stereo not drawn) | 20 | – |
| CN(C)S(=O)(=O)N1CCN(C2CN(CCC3(c4ccc(Cl)c(Cl)c4)CCC(=O)N(CC4CC4)C3)C2)CC1 (stereo not drawn) | 10 | – |
| CCOC1CCN(C2CN(CCC3(c4ccc(Cl)c(Cl)c4)CCC(=O)N(CC4CC4)C3)C2)CC1 (stereo not drawn) | 6.31 | – |
| O=C1CCC(CCN2CC(N3CCOCC3)C2)(c2ccc(Cl)c(Cl)c2)CN1Cc1ccccc1 (stereo not drawn) | 0.501 | 70 |
| CC(=O)N1CCN(C2CN(CCC3(c4ccc(Cl)c(Cl)c4)CCC(=O)N(Cc4ccccc4)C3)C2)CC1 (stereo not drawn) | 1.58 | – |
| CNS(=O)(=O)N1CCN(C2CN(CCC3(c4ccc(Cl)c(Cl)c4)CCC(=O)N(CC4CC4)C3)C2)CC1 (stereo not drawn) | 3.16 | – |
| O=C1CCC(CCN2CC(N3CCOCC3)C2)(c2ccc(Cl)c(Cl)c2)CN1CC1CC1 (stereo not drawn) | 7.94 | 120 |
| O=C(O)C1CCN(C2CN(CCC3(c4ccc(Cl)c(Cl)c4)CCC(=O)N(CC4CC4)C3)C2)CC1 (stereo not drawn) | 0.398 | – |
| CC(=O)NC1CCN(C2CN(CCC3(c4ccc(Cl)c(Cl)c4)CCC(=O)N(CC4CC4)C3)C2)CC1 (stereo not drawn) | 15.8 | – |
| O=C1CCC(CCN2CC(N3CCOC(c4ccccc4)C3)C2)(c2ccc(Cl)c(Cl)c2)CN1Cc1ccccc1 (stereo not drawn) | 10 | – |
| CC(=O)NC1(c2ccccc2)CCN(C2CN(CCC3(c4ccc(Cl)c(Cl)c4)CCC(=O)N(CC4CC4)C3)C2)CC1 (stereo not drawn) | 3.16 | – |
| CN(CCO)C1CN(CCC2(c3ccc(Cl)c(Cl)c3)CCC(=O)N(Cc3ccccc3)C2)C1 (stereo not drawn) | 3.16 | – |
| CN1CCN(C2CN(CCC3(c4ccc(Cl)c(Cl)c4)CCC(=O)N(Cc4ccccc4)C3)C2)CC1 (stereo not drawn) | 15.8 | – |
| O=C1CCC(CCN2CC(N3CCNCC3)C2)(c2ccc(Cl)c(Cl)c2)CN1Cc1ccccc1 (stereo not drawn) | 5.01 | – |
| NC(=O)N1CCN(C2CN(CCC3(c4ccc(Cl)c(Cl)c4)CCC(=O)N(CC4CC4)C3)C2)CC1 (stereo not drawn) | 5.01 | – |
| O=C1CCC(CCN2CC(N3CC[S+]([O-])CC3)C2)(c2ccc(Cl)c(Cl)c2)CN1Cc1ccccc1 (stereo not drawn) | 0.631 | – |
| O=C1CCC(CCN2CCC(O)(c3ccccc3)CC2)(c2ccc(Cl)c(Cl)c2)CN1Cc1ccccc1 (stereo not drawn) | 1.26 | 30 |
| O=C1CCN(C2CN(CCC3(c4ccc(Cl)c(Cl)c4)CCC(=O)N(CC4CC4)C3)C2)CC1 (stereo not drawn) | 1.26 | – |
| CS(=O)(=O)N1CCN(C2CN(CCC3(c4ccc(Cl)c(Cl)c4)CCC(=O)N(Cc4ccccc4)C3)C2)CC1 (stereo not drawn) | 0.631 | – |
| O=C1CCC(CCN2CC(N3CCOCC3)C2)(c2ccc(Cl)c(Cl)c2)CN1Cc1ccncc1 (stereo not drawn) | 100 | – |
